Measurements published in ChEMBL document CHEMBL1649124, “Genetic variability among ampC genes from acinetobacter genomic species 3” (Antimicrob Agents Chemother, 2009).
≈ marks a conversion by molar mass, not a printed value. Each block holds one molecule with its values, some of them ahead of it.

Legend:
Type in all cases: functional
Acinetobacter pittii [1] = test: Antibacterial activity against Acinetobacter genomosp. 3 isolate 65 by Etest method in presence of cloxacillin and efflux pump inhibitor PAN
Acinetobacter pittii [2] = test: Antibacterial activity against Acinetobacter genomosp. 3 isolate 90 by Etest method in presence of cloxacillin
Outline: (§1)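 MICs for AG3 clinical isolates were read by Etest following the manufacturer's instructions. Isolates were stored at –80°C in 10% Brucella glycerol broth before testing.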

Acinetobacter pittii [3] = test: Antibacterial activity against Acinetobacter genomosp. 3 isolate 21 by Etest method in presence of cloxacillin and efflux pump inhibitor CCCP
Acinetobacter pittii [4] = test: Antibacterial activity against Acinetobacter genomosp. 3 isolate 90 by Etest method in presence of cloxacillin and efflux pump inhibitor PAN
Acinetobacter pittii [5] = test: Antibacterial activity against Acinetobacter genomosp. 3 isolate 60 by Etest method in presence of cloxacillin and efflux pump inhibitor PAN
Acinetobacter pittii [6] = test: Antibacterial activity against Acinetobacter genomosp. 3 isolate 65 by Etest method in presence of efflux pump inhibitor PAN
Acinetobacter pittii [7] = test: Antibacterial activity against Acinetobacter genomosp. 3 isolate 69 by Etest method in presence of cloxacillin and efflux pump inhibitor PAN
Acinetobacter pittii [8] = test: Antibacterial activity against Acinetobacter genomosp. 3 isolate 195 by Etest method in presence of cloxacillin and efflux pump inhibitor PAN
Acinetobacter pittii [9] = test: Antibacterial activity against Acinetobacter genomosp. 3 isolate 20 by Etest method in presence of efflux pump inhibitor PAN
Acinetobacter pittii [10] = test: Antibacterial activity against Acinetobacter genomosp. 3 isolate 195 by Etest method in presence of cloxacillin; outline: as §1
Acinetobacter pittii [11] = test: Antibacterial activity against Acinetobacter genomosp. 3 isolate 52 by Etest method in presence of efflux pump inhibitor PAN
Acinetobacter pittii [12] = test: Antibacterial activity against Acinetobacter genomosp. 3 isolate 21 by Etest method in presence of efflux pump inhibitor CCCP
Acinetobacter pittii [13] = test: Antibacterial activity against Acinetobacter genomosp. 3 isolate 67 by Etest method in presence of cloxacillin and efflux pump inhibitor PAN
Acinetobacter pittii [14] = test: Antibacterial activity against Acinetobacter genomosp. 3 isolate 14 by Etest method; outline: as §1
Acinetobacter pittii [15] = test: Antibacterial activity against Acinetobacter genomosp. 3 isolate 243 by Etest method in presence of efflux pump inhibitor PAN
Acinetobacter pittii [16] = test: Antibacterial activity against Acinetobacter genomosp. 3 isolate 60 by Etest method in presence of cloxacillin; outline: as §1
Acinetobacter pittii [17] = test: Antibacterial activity against Acinetobacter genomosp. 3 isolate 21 by Etest method in presence of cloxacillin and efflux pump inhibitor PAN
Acinetobacter pittii [18] = test: Antibacterial activity against Acinetobacter genomosp. 3 isolate 14 by Etest method in presence of cloxacillin; outline: as §1
Acinetobacter pittii [19] = test: Antibacterial activity against Acinetobacter genomosp. 3 isolate 56 by Etest method in presence of efflux pump inhibitor PAN
Escherichia coli [20] = test: Antibacterial activity against Escherichia coli DH5alpha carrying ampC gene of Acinetobacter genomosp. 3 isolate 14 by Etest method
Outline: (§2)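 E. coli DH5α expressing the AG3 isolate ampC gene, PCR-amplified (high-fidelity system, 28 cycles) and cloned into BamHI/HindIII sites of pBGS18 (kanamycin marker) under the CTX-M-14 β-lactamase promoter. Grown at 37°C in LB, with kanamycin 50 µg/ml when needed. β-Lactam MICs determined by Etest per the manufacturer's instructions.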

Escherichia coli [21] = test: Antibacterial activity against Escherichia coli DH5alpha carrying ampC gene of Acinetobacter genomosp. 3 isolate 65 by Etest method; outline: as §2
Acinetobacter pittii [22] = test: Antibacterial activity against Acinetobacter genomosp. 3 isolate 52 by Etest method of efflux pump inhibitor CCCP
Acinetobacter pittii [23] = test: Antibacterial activity against Acinetobacter genomosp. 3 isolate 56 by Etest method in presence of cloxacillin and efflux pump inhibitor CCCP
Acinetobacter pittii [24] = test: Antibacterial activity against Acinetobacter genomosp. 3 isolate 20 by Etest method in presence of cloxacillin and efflux pump inhibitor CCCP
Acinetobacter pittii [25] = test: Antibacterial activity against Acinetobacter genomosp. 3 isolate 109 by Etest method in presence of cloxacillin; outline: as §1
Acinetobacter pittii [26] = test: Antibacterial activity against Acinetobacter genomosp. 3 isolate 128 by Etest method in presence of cloxacillin; outline: as §1
Acinetobacter pittii [27] = test: Antibacterial activity against Acinetobacter genomosp. 3 isolate 69 by Etest method in presence of cloxacillin and efflux pump inhibitor CCCP
Acinetobacter pittii [28] = test: Antibacterial activity against Acinetobacter genomosp. 3 isolate 90 by Etest method; outline: as §1
Acinetobacter pittii [29] = test: Antibacterial activity against Acinetobacter genomosp. 3 isolate 14 by Etest method in presence of efflux pump inhibitor PAN
Acinetobacter pittii [30] = test: Antibacterial activity against Acinetobacter genomosp. 3 isolate 128 by Etest method in presence of cloxacillin and efflux pump inhibitor PAN
Acinetobacter pittii [31] = test: Antibacterial activity against Acinetobacter genomosp. 3 isolate 60 by Etest method in presence of cloxacillin and efflux pump inhibitor CCCP
Acinetobacter pittii [32] = test: Antibacterial activity against Acinetobacter genomosp. 3 isolate 67 by Etest method in presence of cloxacillin; outline: as §1
Escherichia coli [33] = test: Antibacterial activity against Escherichia coli DH5alpha carrying ampC gene of Acinetobacter genomosp. 3 isolate 69 by Etest method; outline: as §2
Acinetobacter pittii [34] = test: Antibacterial activity against Acinetobacter genomosp. 3 isolate 109 by Etest method in presence of cloxacillin and efflux pump inhibitor PAN
Acinetobacter pittii [35] = test: Antibacterial activity against Acinetobacter genomosp. 3 isolate 128 by Etest method in presence of cloxacillin and efflux pump inhibitor CCCP
Acinetobacter pittii [36] = test: Antibacterial activity against Acinetobacter genomosp. 3 isolate 67 by Etest method in presence of cloxacillin and efflux pump inhibitor CCCP
Acinetobacter pittii [37] = test: Antibacterial activity against Acinetobacter genomosp. 3 isolate 103 by Etest method in presence of cloxacillin and efflux pump inhibitor PAN
Acinetobacter pittii [38] = test: Antibacterial activity against Acinetobacter genomosp. 3 isolate 21 by Etest method in presence of efflux pump inhibitor PAN
Acinetobacter pittii [39] = test: Antibacterial activity against Acinetobacter genomosp. 3 isolate 14 by Etest method in presence of cloxacillin and efflux pump inhibitor PAN
Acinetobacter pittii [40] = test: Antibacterial activity against Acinetobacter genomosp. 3 isolate 56 by Etest method in presence of efflux pump inhibitor CCCP
Acinetobacter pittii [41] = test: Antibacterial activity against Acinetobacter genomosp. 3 isolate 52 by Etest method; outline: as §1
Escherichia coli [42] = test: Antibacterial activity against Escherichia coli DH5alpha by Etest method
Outline: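 E. coli DH5α host strain, grown at 37°C in LB medium. MICs of β-lactams determined by Etest following the manufacturer's instructions.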

Acinetobacter pittii [43] = test: Antibacterial activity against Acinetobacter genomosp. 3 isolate 65 by Etest method in presence of efflux pump inhibitor CCCP
Acinetobacter pittii [44] = test: Antibacterial activity against Acinetobacter genomosp. 3 isolate 21 by Etest method; outline: as §1
Acinetobacter pittii [45] = test: Antibacterial activity against Acinetobacter genomosp. 3 isolate 103 by Etest method in presence of cloxacillin; outline: as §1
Acinetobacter pittii [46] = test: Antibacterial activity against Acinetobacter genomosp. 3 isolate 243 by Etest method in presence of cloxacillin and efflux pump inhibitor PAN
Escherichia coli [47] = test: Antibacterial activity against Escherichia coli DH5alpha carrying ampC gene of Acinetobacter genomosp. 3 isolate 56 by Etest method; outline: as §2
Acinetobacter pittii [48] = test: Antibacterial activity against Acinetobacter genomosp. 3 isolate 60 by Etest method in presence of efflux pump inhibitor PAN

MIC (Acinetobacter pittii [1]): 128 µg/mL
MIC (Acinetobacter pittii [2]): 192 µg/mL
MIC (Acinetobacter pittii [3]): 48 µg/mL
MIC (Acinetobacter pittii [4]): 64 µg/mL
MIC (Acinetobacter pittii [5]): > 256 µg/mL
MIC (Acinetobacter pittii [6]): > 256 µg/mL
MIC (Acinetobacter pittii [7]): > 256 µg/mL
MIC (Acinetobacter pittii [8]): > 256 µg/mL
MIC (Acinetobacter pittii [9]): > 256 µg/mL
MIC (Acinetobacter pittii [10]): > 256 µg/mL
MIC (Acinetobacter pittii [11]): > 256 µg/mL
MIC (Acinetobacter pittii [12]): > 256 µg/mL
MIC (Acinetobacter pittii [13]): 128 µg/mL
MIC (Acinetobacter pittii [14]): > 256 µg/mL
MIC (Acinetobacter pittii [15]): > 256 µg/mL
MIC (Acinetobacter pittii [16]): > 256 µg/mL
MIC (Acinetobacter pittii [17]): 192 µg/mL
MIC (Acinetobacter pittii [18]): 128 µg/mL
MIC (Acinetobacter pittii [19]): > 256 µg/mL
MIC (Escherichia coli [20]): > 256 µg/mL
MIC (Escherichia coli [21]): 192 µg/mL (≈ 484 µM)
MIC (Acinetobacter pittii [22]): > 256 µg/mL
MIC (Acinetobacter pittii [23]): 16 µg/mL
MIC (Acinetobacter pittii [24]): 24 µg/mL
MIC (Acinetobacter pittii [25]): 128 µg/mL
MIC (Acinetobacter pittii [26]): 48 µg/mL
MIC (Acinetobacter pittii [27]): 24 µg/mL
MIC (Acinetobacter pittii [28]): > 256 µg/mL
MIC (Acinetobacter pittii [29]): > 256 µg/mL
MIC (Acinetobacter pittii [30]): 48 µg/mL
MIC (Acinetobacter pittii [31]): 28 µg/mL
MIC (Acinetobacter pittii [32]): 128 µg/mL
MIC (Escherichia coli [33]): > 256 µg/mL
MIC (Acinetobacter pittii [34]): 128 µg/mL
MIC (Acinetobacter pittii [35]): 32 µg/mL
MIC (Acinetobacter pittii [36]): 24 µg/mL
MIC (Acinetobacter pittii [37]): 192 µg/mL
MIC (Acinetobacter pittii [38]): > 256 µg/mL
MIC (Acinetobacter pittii [39]): 128 µg/mL
MIC (Acinetobacter pittii [40]): 96 µg/mL
MIC (Acinetobacter pittii [41]): > 256 µg/mL
MIC (Escherichia coli [42]): 3 µg/mL (≈ 7.57 µM)
MIC (Acinetobacter pittii [43]): 128 µg/mL
MIC (Acinetobacter pittii [44]): > 256 µg/mL
MIC (Acinetobacter pittii [45]): 192 µg/mL
MIC (Acinetobacter pittii [46]): 192 µg/mL
MIC (Escherichia coli [47]): > 256 µg/mL
MIC (Acinetobacter pittii [48]): > 256 µg/mL
SMILES: CC(=O)OCC1=C(C(=O)O)N2C(=O)[C@@H](NC(=O)Cc3cccs3)[C@H]2SC1 [CEPHALOTHIN]

SMILES: C[C@@H](O)[C@H]1C(=O)N2C(C(=O)O)=C(S[C@@H]3CN[C@H](C(=O)N(C)C)C3)[C@H](C)[C@H]12 [MEROPENEM]
MIC (Acinetobacter pittii [1]): 0.38 µg/mL
MIC (Acinetobacter pittii [2]): 1 µg/mL
MIC (Acinetobacter pittii [3]): 0.25 µg/mL
MIC (Acinetobacter pittii [4]): 0.25 µg/mL
MIC (Acinetobacter pittii [5]): 0.75 µg/mL
MIC (Acinetobacter pittii [6]): 0.25 µg/mL
MIC (Acinetobacter pittii [7]): 0.38 µg/mL
MIC (Acinetobacter pittii [8]): 1 µg/mL
MIC (Acinetobacter pittii [9]): 3 µg/mL
MIC (Acinetobacter pittii [10]): 1 µg/mL
MIC (Acinetobacter pittii [11]): 0.38 µg/mL
MIC (Acinetobacter pittii [12]): 0.5 µg/mL
MIC (Acinetobacter pittii [13]): 0.25 µg/mL
MIC (Acinetobacter pittii [14]): 0.5 µg/mL (≈ 1.3 µM)
MIC (Acinetobacter pittii [15]): 0.19 µg/mL
MIC (Acinetobacter pittii [16]): 0.75 µg/mL
MIC (Acinetobacter pittii [17]): 0.64 µg/mL
MIC (Acinetobacter pittii [18]): 0.25 µg/mL
MIC (Acinetobacter pittii [19]): 0.094 µg/mL
MIC (Escherichia coli [20]): 0.023 µg/mL (≈ 0.06 µM)
MIC (Escherichia coli [21]): 0.023 µg/mL (≈ 0.06 µM)
MIC (Acinetobacter pittii [22]): 0.38 µg/mL (≈ 0.991 µM)
MIC (Acinetobacter pittii [23]): 0.125 µg/mL
MIC (Acinetobacter pittii [24]): 1.5 µg/mL
MIC (Acinetobacter pittii [25]): 0.25 µg/mL
MIC (Acinetobacter pittii [26]): 0.25 µg/mL
MIC (Acinetobacter pittii [27]): 0.19 µg/mL
MIC (Acinetobacter pittii [28]): 0.75 µg/mL (≈ 1.96 µM)
MIC (Acinetobacter pittii [29]): 0.25 µg/mL
MIC (Acinetobacter pittii [30]): 0.19 µg/mL
MIC (Acinetobacter pittii [31]): 0.25 µg/mL
MIC (Acinetobacter pittii [32]): 0.25 µg/mL
MIC (Escherichia coli [33]): 0.023 µg/mL (≈ 0.06 µM)
MIC (Acinetobacter pittii [34]): 0.38 µg/mL
MIC (Acinetobacter pittii [35]): 0.094 µg/mL
MIC (Acinetobacter pittii [36]): 0.19 µg/mL
MIC (Acinetobacter pittii [37]): 0.75 µg/mL
MIC (Acinetobacter pittii [38]): 0.47 µg/mL
MIC (Acinetobacter pittii [39]): 0.38 µg/mL
MIC (Acinetobacter pittii [40]): 0.25 µg/mL
MIC (Acinetobacter pittii [41]): 0.5 µg/mL (≈ 1.3 µM)
MIC (Escherichia coli [42]): 0.008 µg/mL (≈ 0.0209 µM)
MIC (Acinetobacter pittii [43]): 0.25 µg/mL
MIC (Acinetobacter pittii [44]): 1 µg/mL (≈ 2.61 µM)
MIC (Acinetobacter pittii [45]): 1.5 µg/mL
MIC (Acinetobacter pittii [46]): 0.19 µg/mL
MIC (Escherichia coli [47]): 0.023 µg/mL (≈ 0.06 µM)
MIC (Acinetobacter pittii [48]): 0.19 µg/mL
